Assay [1] concerns CHO. The assay can be described thus: Compound was evaluated for the blockade of [Pro]SP-induced cAMP formation in CHO cells. It counts as functional, cell-based. Conditions: Cricetulus griseus, read-out: pA2 (converted). A digest of the protocol: (§1)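 Intact CHO cells transfected with the human NK-1 receptor. Antagonist inhibition of agonist-stimulated cAMP formation is reported as pA2, or as pKB for uncompetitive antagonism.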

The test system of assay [2] is CHO. The assay can be described thus: Compound was evaluated for the blockade of [Pro]SP-induced IPs hydrolysis in CHO cells. Conditions: Cricetulus griseus, read-out: pA2 (converted). Format: functional, cell-based. A digest of the protocol:
(§2)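 Intact CHO cells transfected with the human tachykinin NK-1 receptor. Antagonism of agonist-stimulated phosphoinositide (IP) hydrolysis is expressed as pA2, or as pKB where antagonism was uncompetitive.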

The target in a further assay is Substance-P receptor (Homo sapiens, UniProt P25103). The assay can be described thus: Compound was evaluated for affinity towards human tachykinin NK-1 receptor expressed in CHO cells. It counts as cell-based.
Chain of Substance-P receptor (P25103 whole entry): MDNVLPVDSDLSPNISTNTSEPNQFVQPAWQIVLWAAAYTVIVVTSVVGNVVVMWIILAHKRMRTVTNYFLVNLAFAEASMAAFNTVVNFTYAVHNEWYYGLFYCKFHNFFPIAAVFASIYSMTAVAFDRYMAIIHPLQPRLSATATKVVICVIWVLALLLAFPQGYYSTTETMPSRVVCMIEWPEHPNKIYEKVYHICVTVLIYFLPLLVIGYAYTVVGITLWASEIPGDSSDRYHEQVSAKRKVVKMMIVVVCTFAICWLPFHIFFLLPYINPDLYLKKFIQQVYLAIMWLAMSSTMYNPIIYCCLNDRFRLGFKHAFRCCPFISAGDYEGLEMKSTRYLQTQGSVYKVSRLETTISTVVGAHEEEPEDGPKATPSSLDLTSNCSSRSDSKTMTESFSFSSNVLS
The subject of assay [3] is CHO. Put plainly: Compound was evaluated for the blockade of NKA-induced (neurokinin A) IPs hydrolysis in CHO cells. It counts as functional, cell-based. Conditions: Cricetulus griseus, read-out: pA2 (converted). The essentials:
as §2

Assay [4] concerns CHO. The assay can be described thus: Compound was evaluated for the inhibition of IPs hydrolysis on intact CHO cells expressing the human tachykinin NK-1 receptor. It counts as functional, cell-based. Conditions: Cricetulus griseus. A digest of the protocol:
as §2

The test system of assay [5] is CHO. The assay can be described thus: Compound was evaluated for the inhibition of cAMP formation on intact CHO cells expressing the human tachykinin NK-1 receptor. As to conditions: Cricetulus griseus. Format: functional, cell-based. The essentials: as §1
(In general: cAMP levels reflect the balance of adenylyl cyclase and phosphodiesterase activity.)

The results in this text go back to ChEMBL document CHEMBL1130821 (Bioorg Med Chem Lett, 1998).

The structures appear in SMILES notation. pEC50, pKi: −log10 of the molar value. Starred links: 1 amine or outer side, 2 acyl side, 3 side chain; linkers in the order of their positions; H or OH if unused. Non-standard residues stand in square brackets, D forms with d. Residues, ends and D or L forms follow the SMILES beside them. X1 = O=C([C@@H]1C(Cc2ccccc2)CCN1[*:1])[*:2]; NMeF = CN[C@@H](Cc1ccccc1)C(=O)O

Broadly, the pKi is the Ki on a negative log10 scale, so that one unit is a factor of ten. With `CN(C(=O)[C@@H]1CCCN1C(=O)[C@H](Cc1ccccc1)NC(=O)[C@H](Cc1ccccc1)NC(=O)[C@H](CCC(N)=O)NC(=O)[C@H](CCC(N)=O)NC(=O)[C@@H]1CCCN1C(=O)[C@H](CCCCN)NC(=O)[C@@H]1CCCN1C(=O)[C@@H](N)CCCN=C(N)N)[C@@H](Cc1ccccc1)C(=O)N[C@@H](Cc1c[nH]c2ccccc12)C(N)=O` (H-RPKPQQFFP[NMeF]W-NH2), the Kb is 115 nM in the assay with CHO [1], 347 nM in the assay with CHO [2] and 398 nM in the assay with CHO [3]. On Substance-P receptor, this compound had a pKi of 6.96.

As a reminder, the pEC50 is the negative decadic logarithm of the EC50, by convention in mol/L. A high value points to a small EC50. Turning to `CSCC[C@H](NC(=O)[C@H](CC(C)C)NC(=O)[C@@H]1CCCN1C(=O)[C@H](Cc1ccccc1)NC(=O)[C@H](Cc1ccccc1)NC(=O)[C@H](CCC(N)=O)NC(=O)[C@H](CCC(N)=O)NC(=O)[C@@H]1CCCN1C(=O)[C@H](CCCCN)NC(=O)[C@@H]1CCCN1C(=O)[C@@H](N)CCCN=C(N)N)C(N)=O`, the pEC50 with CHO [4] is 8.92; in the assay with CHO [5], 8.00. In addition, the pKi on Substance-P receptor is 8.96.

For the compound `NCCCC[C@H](NC(=O)[C@@H]1CCCN1C(=O)[C@@H](N)CCCN=C(N)N)C(=O)N1CCC[C@H]1C(=O)N[C@@H](CCC(N)=O)C(=O)N[C@@H](CCC(N)=O)C(=O)N[C@@H](Cc1ccccc1)C(=O)N[C@@H](Cc1ccccc1)C(=O)N1CCC[C@H]1C(=O)N1CCC(Cc2ccccc2)[C@H]1C(=O)N[C@@H](Cc1c[nH]c2ccccc12)C(N)=O` (some centres not stated) (H-RPKPQQFFP[X1]W-NH2), the Kb in the assay on CHO [1] is 18.2 nM; in the assay with CHO [2] it was 25.1 nM; in the assay on CHO [3], 10 nM. Besides, at Substance-P receptor, the pKi is 7.10.

Consider `CSCC[C@H](NC(=O)[C@H](CC(C)C)NC(=O)CNC(=O)[C@@H](NC(=O)[C@H](Cc1ccccc1)NC(=O)[C@H](CO)NC(=O)[C@H](CC(=O)O)NC(=O)[C@@H](NC(=O)[C@H](CCCCN)NC(=O)[C@@H](N)Cc1c[nH]cn1)[C@@H](C)O)C(C)C)C(N)=O` [NEUROKININ A], for which the pEC50 is 8.10 with CHO [4] and 5.91 in the assay with CHO [5].

Take `CC(C)C[C@@H](C(=O)N[C@@H](Cc1c[nH]c2ccccc12)C(N)=O)N1CC[C@@]2(CCCN2C(=O)[C@H](Cc2ccc(O)cc2)NC(=O)[C@H](Cc2ccccc2)NC(=O)[C@H](CCCCN)NC(=O)[C@H](CC(N)=O)NC(=O)[C@@H]2CCCN2C(=O)[C@H](CC(=O)O)NC(=O)[C@H](C)NC(=O)[C@@H]2CCC(=O)N2)C1=O`: the figures for the Kb with CHO [1], in the assay on CHO [2] and with CHO [3] were 15.8 nM, 63.1 nM and 12.6 nM, respectively. The pKi at Substance-P receptor is 7.25.
